Cneo AK release – causes C. neoformans cell lysis; adenylate kinase release luminescence, 4 h; normalised: neutral wells 0, clomiphene wells 100; lysis activity, % at 15 µM; actives 0.2% (n = 360,000); AID 651654;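 active = mean lysis activity across replicates of at least 80%, whatever share of replicates individually reach that level; inactive = mean lysis activity below 80%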
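read-out = cell lysis signal | test system = log-phase Cryptococcus neoformans yeast cells | input = cells at 5 × 10^6 per mL | medium = fresh YPD growth medium | signal = luminescent adenylate kinase detection reagent | timing = 4 h at 37 °C static, read 1 h later | dosing = single dose | controls = Clomiphene as positive lysis control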
ERAP1 inh – inhibitors of human ERAP1 aminopeptidase. inhibition, % at 10.7 µM. recombinant ERAP1, Leu-AMC fluorescence, 60 min. Q9NZ08. actives 0.15% (n = 340,000);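 active = mean replicate inhibition of at least 30%, or all replicates individually reaching that 30% level; inactive = mean below 30% and not every replicate reaching it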;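 note: 0% = neutral control wells and 100% = L-leucinethiol positive control wells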
Target sequence (Q9NZ08 whole entry, looked up): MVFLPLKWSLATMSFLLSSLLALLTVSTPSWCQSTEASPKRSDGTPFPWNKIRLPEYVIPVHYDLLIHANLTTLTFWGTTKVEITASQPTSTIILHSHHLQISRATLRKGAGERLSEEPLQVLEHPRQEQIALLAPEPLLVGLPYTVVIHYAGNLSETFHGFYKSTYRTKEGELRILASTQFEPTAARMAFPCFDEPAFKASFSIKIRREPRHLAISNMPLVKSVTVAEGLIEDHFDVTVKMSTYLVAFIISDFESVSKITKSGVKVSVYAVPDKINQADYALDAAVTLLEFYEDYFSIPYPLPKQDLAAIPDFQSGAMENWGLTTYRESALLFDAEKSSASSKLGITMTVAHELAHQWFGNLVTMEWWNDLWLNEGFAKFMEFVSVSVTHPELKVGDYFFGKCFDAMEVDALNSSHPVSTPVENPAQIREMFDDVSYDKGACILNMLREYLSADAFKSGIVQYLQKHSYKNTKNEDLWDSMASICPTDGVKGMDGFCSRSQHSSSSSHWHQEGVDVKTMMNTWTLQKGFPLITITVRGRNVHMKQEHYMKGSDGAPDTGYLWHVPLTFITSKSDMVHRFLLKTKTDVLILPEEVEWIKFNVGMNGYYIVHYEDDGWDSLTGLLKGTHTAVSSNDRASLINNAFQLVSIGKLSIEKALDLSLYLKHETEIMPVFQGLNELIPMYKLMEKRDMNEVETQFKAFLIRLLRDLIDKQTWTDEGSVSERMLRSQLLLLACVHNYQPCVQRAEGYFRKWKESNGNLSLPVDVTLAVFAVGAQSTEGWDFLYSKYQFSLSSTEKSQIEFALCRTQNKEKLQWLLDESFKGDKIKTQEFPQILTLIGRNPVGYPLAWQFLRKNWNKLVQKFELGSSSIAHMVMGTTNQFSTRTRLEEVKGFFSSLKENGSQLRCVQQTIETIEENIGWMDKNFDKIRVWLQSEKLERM
HIV Env fusion – blocks HIV Env-driven cell-cell fusion; inhibition, % at 12.3 µM; HeLa-JRFL Env/CEM21 cell fusion, luciferase; actives 1.1% (n = 360,000); AID 651610;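 active = mean replicate inhibition score of at least 50 and every replicate individually at or above 50; inconclusive = only one of the two criteria met; inactive = mean below 50 and not all replicates reaching 50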;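 note: 0% = plate neutral controls and 100% = maraviroc near 300 nM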
esBAF inh – inhibitors of esBAF chromatin remodeling in mouse ES cells. reporter increase, % at 12.5 µM. actives 2% (n = 350,000). Bmi1-luciferase knock-in reporter, 24 h; 100% = twice the neutral-well signal; in the data active = activation above about 40%; inconclusive = no clear call, values can overlap the other calls;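 note: 0% = median of the plate's neutral control wells and 100% = double that signal; a rise in the Bmi1 reporter signal indicates esBAF inhibition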
Wnt bcat act – activators of Wnt/beta-catenin signaling; Wnt/beta-catenin reporter cell assay, activator, plate reader; activation, % at 9.35 µM; actives 1.2% (n = 300,000); in the data active = activation above about 30%, passing the limit was not always enough; inconclusive = no clear call, values can overlap the other calls;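 note: 0% = neutral control wells and 100% = positive control wells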
MITF act – increases MITF-driven TRPM1 promoter luciferase signal. SK-MEL-5 TRPM1-promoter luciferase, 24 h; % of positive control, neutral wells = 0. activation, % at 12.5 µM. actives 0.75% (n = 300,000). AID 588334;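 active = mean activation of at least 80% with every replicate also reaching 80%; inconclusive = mean reaches 80% but some replicate falls short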;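 note: 0% = neutral control wells and 100% = parthenolide positive control wells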
Active calls of the source: *; i = inactive; ? = inconclusive; / = no result given; [ ] = remark or other dose. An excerpt weighted towards active compounds, which were near 3.5% of everything screened.

SMILES	Cneo AK release	ERAP1 inh	HIV Env fusion	esBAF inh	Wnt bcat act	MITF act
O=C(c1ccc(NC(=O)C2(c3ccccc3)CCOCC2)cc1)N1CCOCC1	0.2	/	/	/	/	-4.2
CCOC(=O)CN1C(=O)S/C(=C/c2ccc3c(c2)n(C)c(=O)n3C)C1=O	/	/	-40.0	45.8*	/	46.0
Cc1ccc(/C=C2\Sc3ccccc3C2=O)s1	-3.2	/	-26.7	26.5	72.4*	6.5
CCOc1cccc(C(=O)NC(=S)Nc2cccc(C)c2)c1	/	2.5	-14.9	42.4*	21.8	31.3
CSc1ccccc1-c1nnc(-c2ccccc2)o1	-3.6	/	/	42.7*	/	78.0
COc1cc2ccccc2cc1C(=O)Nc1ccc(C)cn1	-0.8	-2.1	-103.1	?	35.0*	35.1
COc1cc2cc(C(=O)N(C)Cc3ccccc3)[nH]c2cc1OC	-0.5	-0.7	-15.1	0.7	-1.7	14.3
CCCCCc1ccc(-c2cn(Cc3ccc(C)cc3)nn2)cc1	-0.1	7.6	/	18.4	6.0	13.2
O=C(CSc1nc2ccccc2c(=O)n1-c1ccccc1)NCC1CCCO1 (centres undefined)	4.1	82.0*	4.2	0.2	-1.7	5.9
Cc1ccccc1C(=O)N[C@H](C(=O)N1CCC[C@H]1C(=O)NCc1ccccc1)c1ccccc1	/	4.0	55.9*	/	0.1	/
C=CCn1c(N)c(C(=O)NCCC2=CCCCC2)sc1=S	-6.9	-0.3	/	46.9*	10.3	62.9
O=C(Nc1cccc(F)c1)N1C[C@@H]2[C@H](c3ccccc31)[C@@H](CO)N2C(=O)c1cccnc1	1.6	-0.8	/	5.2	/	/
O=C(CCS(=O)(=O)c1cccc2nsnc12)NC1CCCCC1	0.4	/	0.5	2.7	/	14.5
CC(C)(C)n1nc(Cc2cccc3ccccc23)c2c(N)ncnc21	-1.9	4.3	82.1*	2.4	-6.6	-14.7
COc1ccc2cc(C(=O)N3CCc4ccccc43)[nH]c2c1	-7.6	0.3	-249.6	30.8	46.1*	39.4
O=[N+]([O-])c1nn(-c2ccc3c(c2)OCCO3)n(O)c1=NCCCO	/	/	-15.6	14.1	41.0*	/
Cc1ccc(-c2nc3cc(C)c(Br)c(C)n3c2Cc2cccc(F)c2)cc1	4.5	-5.9	-19.6	53.6*	11.0	/
Nc1nnc(COc2ccc(Br)cc2Br)s1	-6.7	-1.3	-107.3	69.1*	10.6	69.7
O=C(O)CCc1ccc(-c2ccc(Br)cc2)n1NC(=O)c1ccc([N+](=O)[O-])cc1	-2.7	-0.7	19.6	-8.5	1.4	1.5
CC(=O)c1cccc(NC(=S)NC(=O)C(C)C)c1	1.1	/	-6.0	3.3	36.5*	2.0
O=C(COc1ccccc1)Nc1cccc(-c2nc3cc4ccccc4cc3[nH]2)c1	-12.5	/	i	6.5	/	105.5*
COc1ccc(S(=O)(=O)N(C)C[C@H]2OCCCC[C@@H](C)Oc3ccc(NC(=O)NC(C)C)cc3C(=O)N([C@H](C)CO)C[C@@H]2C)cc1	-2.8	-0.5	-48.9[16.7 µM]	-1.9	/	/
Cc1[nH]c2ccccc2c1C(=O)/C=C\c1ccccc1Cl	/	/	i	/	/	18.5
O=C(Nc1nnc(-c2ccccc2F)s1)C1CCCO1 (centres undefined)	0.4	/	-276.3	/	51.2*	66.2
CC1(Cc2ccc(C(F)(F)F)o2)C(=O)Nc2cc(-c3ccc(F)cc3F)ccc21 (centres undefined)	-2.6	-5.2	61.8*	-7.3	-1.8	/
SMILES	Cneo AK release	ERAP1 inh	HIV Env fusion	esBAF inh	Wnt bcat act	MITF act
CCOc1ccc(C(C)NC(=S)NCc2ccc(F)cc2)cc1 (centres undefined)	35.4	2.9	-17.7	-8.2	3.0	-17.7
S=C(NCCCN1CCOCC1)NCCCN1CCOCC1	-4.4	1.2	-24.5	-1.3	-1.1	-6.7
CCCNC(=O)N(C)C[C@H]1Oc2cc(-c3cccnc3)ccc2S(=O)(=O)N([C@H](C)CO)C[C@H]1C	3.3	0.3	-1.1[16.7 µM]	1.8	/	/
O=C(CCN1CCCCC1)N[C@@H]1CC[C@@H](CCn2cc(-c3ccccc3)nn2)O[C@@H]1CO	-0.4	-3.1	74.9*[16.7 µM]	0.8	/	/
CC(=O)N(C)C[C@H]1Oc2cc(C#Cc3ccc(F)cc3)ccc2S(=O)(=O)N([C@H](C)CO)C[C@H]1C	-4.5	-0.2	/	2.0	/	/
O=C(Cc1cccnc1)N1CC(=O)N2[C@H](CO)[C@H](c3ccc(C4=CCCCC4)cc3)[C@@H]2C1	/	1.0	/	/	/	/
COc1cccc2c1C(=O)c1c(O)c3c(c(O)c1C2=O)CC(O)(C(=O)CO)CC3OC1CC(N(C)C)C(O)C(C)O1 (centres undefined)	/	6.2	58.6*	/	-24.8	/
C[C@H](NC(=O)C[C@@H]1C[C@H]2c3cc(NC(=O)Nc4ccc(C(F)(F)F)cc4)ccc3O[C@H]2[C@H](CO)O1)c1ccccc1	48.7	-0.5	-18.9[16.7 µM]	0.2	/	/
c1ccc(-c2nnc(-c3ccccn3)nn2)nc1	0.8	-0.7	-33.1	/	35.9*	35.8
CC1(C)CC(=O)C=C(c2ccc(-c3ccccc3)cc2)C1	-3.8	0.1	-239.9	73.6*	27.5	142.0*
O=C(Cn1c(=O)oc2ccccc21)Nc1ccc2c(c1)OCCO2	0.0	/	17.9	11.8	14.0	/
COc1ccc(CNC(=O)Nc2ccc(C)cc2)cc1	3.4	/	/	54.8*	-1.8	46.3
C[C@H]1CCCCO[C@H](CN(C)C(=O)CCCN(C)C)[C@@H](C)CN([C@@H](C)CO)C(=O)c2cc(N(C)C)ccc2O1	-0.9	2.5	14.5[16.7 µM]	-1.7	/	/
CC(C)Cc1cc(C(=O)Nc2ccc3c(c2)OCO3)no1	-0.3	-5.8	-183.8	33.5	58.4*	58.0
Cc1sc(NC(=O)c2cccs2)c(C(N)=O)c1C	/	/	-294.2	88.4*	6.3	37.6
Cn1cc(S(=O)(=O)N2CCOCC2)cc1C(=O)Nc1cccc(Cl)c1	0.3	1.9	97.8*	1.8	-2.2	-5.9
CCN(CC)S(=O)(=O)c1ccc(N2CCOCC2)c(NC(=O)COc2ccc(Cl)cc2)c1	0.6	/	-78.7	12.0	-4.1	4.5
COc1ccc(C(=O)Nc2nnc(SCC(=O)Nc3ccc(NC(C)=O)cc3)s2)c(OC)c1	-0.2	-3.9	-92.6	36.8	35.6*	51.9
CC(C)COC(=O)N(C)C[C@@H]1OCc2ccccc2-c2c(n(C)c3ccccc23)C(=O)N([C@@H](C)CO)C[C@H]1C	-0.6	0.6	23.4[16.7 µM]	1.1	/	/
Nc1nc(CSC(=S)N2CCOCC2)nc(Nc2ccc(F)cc2)n1	-14.6	3.2	2.3	66.0*	7.3	28.1
C[C@@H]1CN([C@@H](C)CO)S(=O)(=O)c2ccc(C3=CCCC3)cc2O[C@@H]1CN(C)Cc1ccccc1F	89.6*	-5.9	28.2[16.7 µM]	-18.0	/	/
CN(C)CCCNC(=O)[C@H]1[C@H](CO)[C@H]2Cn3c(ccc(-c4ccccc4)c3=O)[C@@H]1N2C	0.8	-1.4	/	0.3	/	/
Cc1c(C(=O)Nc2cc(F)ccc2F)sc2nc3n(c(=O)c12)CCCCC3	1.6	-0.2	-6.9	70.9*	17.9	73.6
Clc1ccc2nc(C3CCN(Cc4nnnn4C4CCCCC4)CC3)[nH]c2c1	-0.5	/	35.9	4.9	-13.6	/
COC(=O)c1cc2c(ccn2-c2ccc(F)cc2)n1Cc1ccc(OC)cc1	/	/	-0.3	/	/	9.8
CN(C)S(=O)(=O)c1cc(NC(=O)[C@H](Cc2ccccc2)N2C(=O)c3ccccc3C2=O)ccc1Cl	/	/	-9.6	/	31.2*	-5.1
